Legend:
Format in all cases: functional
RXF 393 = assay: Growth inhibition of human RXF393 cells after 48 hrs by sulforhodamine B assay; conditions: RXF 393, 48 h
Method in brief: (§1)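 NCI 60-human-tumor-cell-line panel, with compounds tested over a 5-log dose range. Values are taken from dose-response curves as log10 molar concentrations: GI50 is 50% net growth inhibition, TGI is total growth inhibition, and LC50 is 50% net cell death.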

HCT-116 = assay: Growth inhibition of human HCT116 cells after 48 hrs by sulforhodamine B assay; conditions: HCT-116, 48 h; method in brief: as §1
SK-MEL-5 = assay: Growth inhibition of human SK-MEL-5 cells after 48 hrs by sulforhodamine B assay; conditions: SK-MEL-5, 48 h; method in brief: as §1
CAKI-1 = assay: Growth inhibition of human Caki1 cells after 48 hrs by sulforhodamine B assay; conditions: CAKI-1, 48 h; method in brief: as §1
U-251 = assay: Growth inhibition of human U251 cells after 48 hrs by sulforhodamine B assay; conditions: U-251, 48 h
Method in brief: (§2)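 Run in the NCI 60-human-tumour-cell-line panel, tested over a 5-log dose range. Dose–response curves gave three values per cell line, each as a log10 molar concentration: GI50 (50% inhibition of net cell growth), TGI (total inhibition of net growth) and LC50 (50% net cell death). The mean graph midpoint is the arithmetic mean over all lines, with insensitive lines entered at the highest concentration tested.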

M14 = assay: Growth inhibition of human M14 cells after 48 hrs by sulforhodamine B assay; conditions: M14, 48 h; method in brief: as §1
SF-295 = assay: Growth inhibition of human SF295 cells after 48 hrs by sulforhodamine B assay; conditions: SF-295, 48 h; method in brief: as §1
[1] = Growth inhibition of human […] cells after 48 hrs by sulforhodamine B assay; method in brief: as §1
OVCAR-4 = assay: Growth inhibition of human OVCAR4 cells after 48 hrs by sulforhodamine B assay; conditions: OVCAR-4, 48 h; method in brief: as §1
MDA-MB-231 = assay: Growth inhibition of human MDA-MB-231 cells after 48 hrs by sulforhodamine B assay; conditions: MDA-MB-231, 48 h; method in brief: as §1
NCI-H322M = assay: Growth inhibition of human NCI-H322M cells after 48 hrs by sulforhodamine B assay; method in brief: as §1
NCI-H522 = assay: Growth inhibition of human NCI-H522 cells after 48 hrs by sulforhodamine B assay; conditions: NCI-H522, 48 h; method in brief: as §1
SK-MEL-2 = assay: Growth inhibition of human SK-MEL-2 cells after 48 hrs by sulforhodamine B assay; conditions: SK-MEL-2, 48 h; method in brief: as §1
SNB-19 = assay: Growth inhibition of human SNB19 cells after 48 hrs by sulforhodamine B assay; conditions: SNB-19, 48 h; method in brief: as §2
NCI-H23 = assay: Growth inhibition of human NCI-H23 cells after 48 hrs by sulforhodamine B assay; conditions: NCI-H23, 48 h; method in brief: as §1
SK-MEL-28 = assay: Growth inhibition of human SK-MEL-28 cells after 48 hrs by sulforhodamine B assay; conditions: SK-MEL-28, 48 h; method in brief: as §1
NCI/ADR-RES = assay: Growth inhibition of human NCI/ADR-RES cells after 48 hrs by sulforhodamine B assay; method in brief: as §1
UACC-62 = assay: Growth inhibition of human UACC62 cells after 48 hrs by sulforhodamine B assay; conditions: UACC-62, 48 h; method in brief: as §2
OVCAR-3 = assay: Growth inhibition of human OVCAR-3 cells after 48 hrs by sulforhodamine B assay; conditions: OVCAR-3, 48 h; method in brief: as §1
K562 = assay: Growth inhibition of human K562 cells after 48 hrs by sulforhodamine B assay; conditions: K562, 48 h; method in brief: as §1
COLO 205 = assay: Growth inhibition of human COLO205 cells after 48 hrs by sulforhodamine B assay; conditions: COLO 205, 48 h; method in brief: as §1
[2] = Growth inhibition of human Hs 578T cells after 48 hrs by sulforhodamine B assay; method in brief: as §1
SF-268 [3] = assay: Anticancer activity against human SF268 cells assessed as cell growth at 100 uM after 48 hrs by sulforhodamine B assay; conditions: SF-268, 48 h, read-out: Activity
MDA-MB-435 = assay: Growth inhibition of human MDA-MB-435 cells after 48 hrs by sulforhodamine B assay; conditions: MDA-MB-435, 48 h; method in brief: as §1
MCF7 = assay: Anticancer activity against human MCF7 cells assessed as cell growth at 100 uM after 48 hrs by sulforhodamine B assay; conditions: MCF7, 48 h, read-out: Activity
OVCAR-5 = assay: Growth inhibition of human OVCAR5 cells after 48 hrs by sulforhodamine B assay; conditions: OVCAR-5, 48 h; method in brief: as §1
786-0 = assay: Growth inhibition of human 786-0 cells after 48 hrs by sulforhodamine B assay; conditions: 786-0, 48 h; method in brief: as §1
LOX IMVI = assay: Growth inhibition of human LOXIMVI cells after 48 hrs by sulforhodamine B assay; method in brief: as §1
SW-620 = assay: Growth inhibition of human SW620 cells after 48 hrs by sulforhodamine B assay; conditions: SW-620, 48 h; method in brief: as §2
SF-268 [4] = assay: Growth inhibition of human SF268 cells after 48 hrs by sulforhodamine B assay; conditions: SF-268, 48 h; method in brief: as §1
[5] = read-out: pLC50 (the source's name) (converted)

`Nc1cc(N)c2nc(-c3ccccc3)c(Oc3ccc(Cl)c(Cl)c3)nc2c1` gave a GI50 (RXF 393) of 6.03 µM, a CC50 (RXF 393; [5]) greater than 100 µM and a TGI (RXF 393; read-out: pTGI (converted)) of 58.9 µM. It also gave a GI50 (HCT-116) of 15.8 µM, an LC50 (concentration causing 50% net cell death) (HCT-116) greater than 100 µM and a TGI (HCT-116; read-out: pTGI (converted)) of 47.9 µM. The GI50 (SK-MEL-5) was 9.77 µM, the CC50 (SK-MEL-5; [5]) was 83.2 µM and the TGI (SK-MEL-5; read-out: pTGI (converted)) was 28.8 µM. For the same molecule, the GI50 (CAKI-1) was 15.8 µM, the CC50 (CAKI-1; [5]) was greater than 100 µM and the TGI (CAKI-1; read-out: pTGI (converted)) was greater than 100 µM. It also gave a GI50 (U-251) of 12 µM, an LC50 (50% net cell kill) (U-251) of 83.2 µM and a TGI (U-251; read-out: pTGI (converted)) of 31.6 µM. The GI50 (M14) was 14.1 µM, the CC50 (M14; [5]) was greater than 100 µM and the TGI (M14; read-out: pTGI (converted)) was 70.8 µM. The GI50 (SF-295) was 13.8 µM, the LC50 (50% net cell kill) (SF-295) was 69.2 µM and the TGI (SF-295; read-out: pTGI (converted)) was 30.9 µM. The GI50 [1] was 3.47 µM, the LC50 [1] was greater than 100 µM and the TGI ([1]; read-out: pTGI (converted)) was greater than 100 µM. For the same molecule, the GI50 (OVCAR-4) was 33.1 µM, the CC50 (OVCAR-4; [5]) was greater than 100 µM and the TGI (OVCAR-4; read-out: pTGI (converted)) was greater than 100 µM. It also gave a GI50 (MDA-MB-231) of 10.2 µM, a CC50 (MDA-MB-231; [5]) of 66.1 µM and a TGI (MDA-MB-231; read-out: pTGI (converted)) of 26.3 µM. For the same molecule, the GI50 (NCI-H322M) was 21.4 µM, the LC50 (NCI-H322M) was greater than 100 µM and the TGI (NCI-H322M; read-out: pTGI (converted)) was 58.9 µM. For the same molecule, the GI50 (NCI-H522) was 8.32 µM, the LC50 (NCI-H522) was greater than 100 µM and the TGI (NCI-H522; read-out: pTGI (converted)) was 33.9 µM. It also gave a GI50 (SK-MEL-2) of 5.62 µM, a CC50 (SK-MEL-2; [5]) of 89.1 µM and a TGI (SK-MEL-2; read-out: pTGI (converted)) of 23.4 µM. It also gave a GI50 (SNB-19) of 20.9 µM, an LC50 (SNB-19) greater than 100 µM and a TGI (SNB-19; read-out: pTGI (converted)) of 52.5 µM. For the same molecule, the GI50 (NCI-H23) was 15.5 µM, the LC50 (50% net cell kill concentration) (NCI-H23) was greater than 100 µM and the TGI (NCI-H23; read-out: pTGI (converted)) was 39.8 µM. For the same molecule, the GI50 (SK-MEL-28) was 21.4 µM, the CC50 (SK-MEL-28; [5]) was greater than 100 µM and the TGI (SK-MEL-28; read-out: pTGI (converted)) was 64.6 µM. It also gave a GI50 (NCI/ADR-RES) of 11.7 µM, a CC50 (NCI/ADR-RES; [5]) greater than 100 µM and a TGI (NCI/ADR-RES; read-out: pTGI (converted)) of 36.3 µM. It also gave a GI50 (UACC-62) of 16.2 µM, a CC50 (UACC-62; [5]) greater than 100 µM and a TGI (UACC-62; read-out: pTGI (converted)) of 47.9 µM. It also gave a GI50 (OVCAR-3) of 10.7 µM, a CC50 (OVCAR-3; [5]) of 66.1 µM and a TGI (OVCAR-3; read-out: pTGI (converted)) of 26.9 µM. For the same molecule, the GI50 (K562) was 3.55 µM, the LC50 (K562) was greater than 100 µM and the TGI (K562; read-out: pTGI (converted)) was greater than 100 µM. It also gave a GI50 (COLO 205) of 20.4 µM, an LC50 (50% net cell kill) (COLO 205) greater than 100 µM and a TGI (COLO 205; read-out: pTGI (converted)) of 67.6 µM. For the same molecule, the GI50 [2] was 10.7 µM, the CC50 [2, 5] was greater than 100 µM and the TGI ([2]; read-out: pTGI (converted)) was 33.9 µM. For the same molecule, the growth at 100 µM (SF-268 [3]) was 0%, the GI50 (MDA-MB-435) was 5.01 µM and the CC50 (MDA-MB-435; [5]) was 93.3 µM. It also gave a TGI (MDA-MB-435; read-out: pTGI (converted)) of 20.9 µM, a growth at 100 µM (MCF7) of 2% and a GI50 (OVCAR-5) of 25.1 µM. The CC50 (OVCAR-5; [5]) was greater than 100 µM, the TGI (OVCAR-5; read-out: pTGI (converted)) was 58.9 µM and the GI50 (786-0) was 12.6 µM. For the same molecule, the CC50 (786-0; [5]) was greater than 100 µM, the TGI (786-0; read-out: pTGI (converted)) was 44.7 µM and the GI50 (LOX IMVI) was 16.2 µM. The LC50 (LOX IMVI) was 72.4 µM, the TGI (LOX IMVI; read-out: pTGI (converted)) was 33.9 µM and the GI50 (SW-620) was 9.77 µM. The CC50 (SW-620; [5]) was 91.2 µM, the TGI (SW-620; read-out: pTGI (converted)) was 30.2 µM and the GI50 (SF-268 [4]) was 17 µM. The LC50 (SF-268 [4]) was greater than 100 µM and the TGI (SF-268 [4]; read-out: pTGI (converted)) was 52.5 µM.

Reference: ChEMBL document CHEMBL1137710, “Synthesis and in vitro antitumor activity of new quinoxaline derivatives” (2009)
